Reference: ChEMBL document CHEMBL1165950, “Design and synthesis of new potent anticancer pyrazoles with high FLT3 kinase inhibitory selectivity” (Bioorg Med Chem, 2010)

Assays:
Assay type in all cases: functional
[1] = system: HCT-116; experiment: Cytotoxicity against human HCT116 cells assessed as cell growth at 100 nM after 48 hrs by sulforhodamine B assay; details: HCT-116, 48 h, read-out: Activity
[2] = system: 786-0; experiment: Cytotoxicity against human 786-0 cells assessed as cell growth at 10 uM after 48 hrs by sulforhodamine B assay; details: 786-0, 48 h, read-out: Activity
[3] = Cytotoxicity against human […] cells assessed as cell growth at 10 uM after 48 hrs by sulforhodamine B assay; details: read-out: Activity
[4] = system: HCC 2998; experiment: Cytotoxicity against human HCC2998 cells assessed as cell growth at 1 uM after 48 hrs by sulforhodamine B assay; details: HCC 2998, 48 h, read-out: Activity
[5] = system: DU-145; experiment: Cytotoxicity against human DU145 cells assessed as cell growth at 0.01 uM after 48 hrs by sulforhodamine B assay; details: DU-145, 48 h, read-out: Activity
[6] = system: HCC 2998; experiment: Growth inhibition of human HCC2998 cells after 48 hrs by sulforhodamine B assay; details: HCC 2998, 48 h; for CC50: read-out: LC50 (the source's name)
Procedure, shortened: (§1)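 NCI 60-cell screen, five-dose mode. Cells grown in RPMI 1640 with 5% FBS and 2 mM L-glutamine and plated at 5000-40,000 cells/well according to doubling time. After 24 h preincubation, a Tz plate was TCA-fixed. Five concentrations (10-fold or 1/2 log dilutions) were applied for 48 h at 37 °C. SRB staining read at 515 nm. IC50 taken from [(Ti-Tz)/(C-Tz)]×100 = 50.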

[7] = system: MCF7; experiment: Cytotoxicity against human MCF7 cells assessed as cell growth at 100 nM after 48 hrs by sulforhodamine B assay; details: MCF7, 48 h, read-out: Activity
[8] = system: ACHN; experiment: Cytotoxicity against human ACHN cells assessed as cell growth at 0.01 uM after 48 hrs by sulforhodamine B assay; details: read-out: Activity
[9] = system: MCF7; experiment: Cytotoxicity against human MCF7 cells assessed as cell growth at 1 uM after 48 hrs by sulforhodamine B assay; details: MCF7, 48 h, read-out: Activity
[10] = system: SK-MEL-28; experiment: Cytotoxicity against human SK-MEL-28 cells assessed as cell growth at 1 uM after 48 hrs by sulforhodamine B assay; details: SK-MEL-28, 48 h, read-out: Activity
[11] = system: KM12; experiment: Cytotoxicity against human KM12 cells assessed as cell growth at 10 uM; details: read-out: Activity
Procedure, shortened: (§2)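 NCI-60 screen: cells grown in RPMI 1640 with 5% FBS and 2 mM L-glutamine, plated at 5000–40,000 cells/well according to doubling time, and preincubated 24 h at 37 °C, 5% CO2. The single 10 µM dose (DMSO stock) was added, then incubated 48 h. Cells were TCA-fixed and stained with 0.4% SRB, read at 515 nm, and growth % calculated against time-zero and control plates.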

[12] = system: SK-MEL-28; experiment: Growth inhibition of human SK-MEL-28 cells after 48 hrs by sulforhodamine B assay; details: SK-MEL-28, 48 h; for CC50: read-out: LC50 (the source's name); procedure, shortened: as §1
[13] = system: MCF7; experiment: Cytotoxicity against human MCF7 cells assessed as cell growth at 10 uM after 48 hrs by sulforhodamine B assay; details: MCF7, 48 h, read-out: Activity
[14] = system: SK-MEL-5; experiment: Cytotoxicity against human SK-MEL-5 cells assessed as cell growth at 1 uM after 48 hrs by sulforhodamine B assay; details: SK-MEL-5, 48 h, read-out: Activity
[15] = system: NCI-H226; experiment: Cytotoxicity against human NCI-H226 cells assessed as cell growth at 1 uM after 48 hrs by sulforhodamine B assay; details: NCI-H226, 48 h, read-out: Activity
[16] = system: RXF 393; experiment: Cytotoxicity against human RXF393 cells assessed as cell growth at 100 nM after 48 hrs by sulforhodamine B assay; details: RXF 393, 48 h, read-out: Activity
[17] = system: MCF7; experiment: Cytotoxicity against human MCF7 cells assessed as cell growth at 0.001 uM after 48 hrs by sulforhodamine B assay; details: MCF7, 48 h, read-out: Activity
[18] = system: HCC 2998; experiment: Cytotoxicity against human HCC2998 cells assessed as cell growth at 100 nM after 48 hrs by sulforhodamine B assay; details: HCC 2998, 48 h, read-out: Activity
[19] = system: NCI-H226; experiment: Cytotoxicity against human NCI-H226 cells assessed as cell growth at 10 uM after 48 hrs by sulforhodamine B assay; details: NCI-H226, 48 h, read-out: Activity
[20] = system: SK-MEL-28; experiment: Cytotoxicity against human SK-MEL-28 cells assessed as cell growth at 10 uM after 48 hrs by sulforhodamine B assay; details: SK-MEL-28, 48 h, read-out: Activity
[21] = system: MDA-MB-435; experiment: Cytotoxicity against human MDA-MB-435 cells assessed as cell growth at 0.01 uM after 48 hrs by sulforhodamine B assay; details: MDA-MB-435, 48 h, read-out: Activity
[22] = system: RXF 393; experiment: Cytotoxicity against human RXF393 cells assessed as cell growth at 1 uM after 48 hrs by sulforhodamine B assay; details: RXF 393, 48 h, read-out: Activity
[23] = system: RXF 393; experiment: Growth inhibition of human RXF393 cells after 48 hrs by sulforhodamine B assay; details: RXF 393, 48 h; procedure, shortened: as §1
[24] = system: SR; experiment: Cytotoxicity against human SR cells assessed as cell growth at 0.01 uM after 48 hrs by sulforhodamine B assay; details: read-out: Activity
[25] = system: SF-295; experiment: Cytotoxicity against human SF295 cells assessed as cell growth at 100 nM after 48 hrs by sulforhodamine B assay; details: SF-295, 48 h, read-out: Activity
[26] = system: SR; experiment: Cytotoxicity against human SR cells assessed as cell growth at 0.001 uM after 48 hrs by sulforhodamine B assay; details: read-out: Activity
[27] = system: NCI-H226; experiment: Cytotoxicity against human NCI-H226 cells assessed as cell growth at 0.01 uM after 48 hrs by sulforhodamine B assay; details: NCI-H226, 48 h, read-out: Activity
[28] = system: RXF 393; experiment: Cytotoxicity against human RXF393 cells assessed as cell growth at 0.001 uM after 48 hrs by sulforhodamine B assay; details: RXF 393, 48 h, read-out: Activity
[29] = system: CAKI-1; experiment: Cytotoxicity against human Caki1 cells assessed as cell growth at 1 uM after 48 hrs by sulforhodamine B assay; details: CAKI-1, 48 h, read-out: Activity
[30] = system: RXF 393; experiment: Cytotoxicity against human RXF393 cells assessed as cell growth at 10 uM after 48 hrs by sulforhodamine B assay; details: RXF 393, 48 h, read-out: Activity
[31] = system: MCF7; experiment: Growth inhibition of human MCF7 cells after 48 hrs by sulforhodamine B assay; details: MCF7, 48 h; procedure, shortened: as §1
[32] = Cytotoxicity against human […] cells assessed as cell growth at 10 uM; details: read-out: Activity; procedure, shortened: as §2
[33] = system: PC-3; experiment: Cytotoxicity against human PC3 cells assessed as cell growth at 10 uM after 48 hrs by sulforhodamine B assay; details: PC-3, 48 h, read-out: Activity
[34] = system: CCRF-CEM; experiment: Cytotoxicity against human CCRF-CEM cells assessed as cell growth at 10 uM; details: read-out: Activity
Procedure, shortened: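 Single-dose NCI-60 screen at 10 µM. Cells were grown in RPMI 1640 with 5% FBS and 2 mM L-glutamine, then treated for 48 h at 37 °C. Protein was measured by SRB staining with absorbance at 515 nm. Percentage growth was recorded, and inhibition percentage was calculated as 100 minus growth percentage.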

[35] = system: UO-31; experiment: Cytotoxicity against human UO31 cells assessed as cell growth at 10 uM after 48 hrs by sulforhodamine B assay; details: UO-31, 48 h, read-out: Activity

COc1cc(C)cc(-c2nn(CC#N)cc2-c2ccnc(-c3ccc(N(C)C)cc3)c2)c1
growth at 0.1 µM [1]: 11%
growth at 10 µM [2]: -36%
growth at 10 µM [3]: -28%
growth at 1 µM [4]: -51%
growth at 0.01 µM [5]: 99%
GI50 [6]: 455 nM
TGI [6]: 1.93 µM
CC50 [6]: 9.69 µM
growth at 0.1 µM [7]: 24%
growth at 0.01 µM [8]: 98%
growth at 1 µM [9]: 7%
growth at 1 µM [10]: 45%
growth at 10 µM [11]: 7.15%
GI50 [12]: 776 nM
TGI [12]: > 100 µM
CC50 [12]: > 100 µM
growth at 10 µM [13]: -13%
growth at 1 µM [14]: -40%
growth at 1 µM [15]: 3%
growth at 0.1 µM [16]: -25%
growth at 0.001 µM [17]: 104%
growth at 0.1 µM [18]: 20%
growth at 10 µM [19]: -22%
growth at 10 µM [20]: 13%
growth at 0.01 µM [21]: 94%
growth at 1 µM [22]: -21%
GI50 [23]: 258 nM
LC50 (concentration killing 50% of the starting cells) [23]: > 100 µM
TGI [23]: 633 nM
growth at 0.01 µM [24]: 97%
growth at 0.1 µM [25]: 3%
growth at 0.001 µM [26]: 96%
growth at 0.01 µM [27]: 105%
growth at 0.001 µM [28]: 105%
growth at 1 µM [29]: 4%
growth at 10 µM [30]: -24%
GI50 [31]: 66.4 nM
LC50 [31]: > 100 µM
TGI [31]: 22.7 µM

COc1cc(C)cc(-c2nn(CC#N)cc2-c2ccc(-c3cccc(C(C)=O)c3)nc2)c1
growth at 0.1 µM [1]: 78%
growth at 10 µM [3]: -21%
growth at 1 µM [4]: -17%
growth at 0.01 µM [5]: 98%
GI50 [6]: 2080 nM
TGI [6]: 6.77 µM
CC50 [6]: 54.4 µM
growth at 10 µM [32]: 17.7%
growth at 10 µM [33]: 1%
growth at 0.1 µM [7]: 69%
growth at 0.01 µM [8]: 90%
growth at 1 µM [9]: 7%
growth at 1 µM [10]: 31%
growth at 10 µM [11]: 34.1%
growth at 10 µM [34]: 15.4%
GI50 [12]: 3630 nM
TGI [12]: 93.6 µM
CC50 [12]: > 100 µM
growth at 10 µM [35]: -6%
growth at 10 µM [13]: -28%
growth at 1 µM [14]: -13%
growth at 1 µM [15]: 29%
growth at 0.1 µM [16]: 73%
growth at 0.001 µM [17]: 94%
growth at 0.1 µM [18]: 81%
growth at 10 µM [19]: -3%
growth at 10 µM [20]: -1%
growth at 0.01 µM [21]: 94%
growth at 1 µM [22]: -58%
GI50 [23]: 1490 nM
LC50 (concentration killing 50% of the starting cells) [23]: 8.62 µM
TGI [23]: 3590 nM
growth at 0.01 µM [24]: 103%
growth at 0.1 µM [25]: 75%
growth at 0.001 µM [26]: 97%
growth at 0.01 µM [27]: 88%
growth at 0.001 µM [28]: 90%
growth at 10 µM [30]: -58%
GI50 [31]: 2050 nM
LC50 [31]: > 100 µM
TGI [31]: 15.9 µM

COc1cc(C)cc(-c2c(-c3ccnc(-c4ccc(N(C)C)cc4)c3)cnn2CC#N)c1
growth at 10 µM [2]: 6%
growth at 10 µM [32]: 0.08%
growth at 10 µM [33]: 4%
growth at 10 µM [34]: 3.55%
growth at 10 µM [35]: 7%
growth at 1 µM [14]: -31%
growth at 1 µM [29]: -21%
